# Measurements as given in ChEMBL document CHEMBL5625195, “Identification of novel tetrahydroquinoxaline derived phenyl ureas as modulators of the hepatitis B virus nucleocapsid assembly” (Eur J Med Chem, 2023).
# Active and inactive are the calls of the source. No cut-off for these calls is given here.
# Tests used:
# [1] = Cytotoxicity against human HepDES19 cells assessed as reduction in cell viability incubated for 6 days by MTT assay; assay type: toxicity, cell-based; details: time 6 day
# Method in brief: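 Tetracycline-free HepDES19 cells in 96-well plates were exposed to […] serial dilutions (50 μM to 0.39 μM) for 6 days. Viability was checked by microscopy and measured by MTT. CC50 was the concentration reducing viability by 50%.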
# Hepatitis B virus [2] = test: Antiviral activity against HBV infected in HepDES19 cells assessed as reduction viral DNA incubated for 4 days by qPCR analysis; assay type: functional, organism-based; details: HepDES19, 96 h
# Method in brief: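 HepDES19 (HepG2-derived, tetracycline-inducible HBV) cells in 24-well plates, cultured without tetracycline for 2 days, then mock or serial 2-fold compound dilutions for 4 more days. Cytoplasmic HBV core DNA was extracted and quantified by qPCR. EC50 came from triplicate biological experiments by regression.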
# Hepatitis B virus [3] = test: Antiviral activity against HBV infected in AML12HBV10 cells assessed as reduction viral replication incubated for 48 hrs; assay type: functional, organism-based; details: AML12HBV10, 48 h
# Method in brief: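 AML12HBV10 cells were seeded at 2 x 10^4 per well without tetracycline. After one day, 2-fold serial dilutions (10 μM to 0.08 μM) were applied for 48 h. Lysates were denatured, neutralized and dot-blotted, then hybridized with a 32P-labelled riboprobe specific for HBV minus-strand DNA and read by phosphorimager. EC50 was the concentration reducing HBV DNA by 50%.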
# [4] = Cytotoxicity against mouse AML12 cells assessed as reduction in cell viability incubated for 48 hrs by MTT assay; assay type: toxicity, cell-based; details: AML12 cells
# Method in brief: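 Stable AML12HBV10 hepatocytes (AML12-derived), cultured without tetracycline, were exposed to 2-fold serial dilutions (50 μM to 1.56 μM) for 48 h. Viability was inspected microscopically and quantified by MTT. CC50 was the concentration lowering viability by 50%.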
# Hepatitis B virus [5] = test: Antiviral activity against HBV infected in AML12HBV10 cells assessed as change in total viral RNA at 1 to 5 uM after 2 days by Northern blot hybridization; assay type: functional, organism-based; details: dose 1-5 µM, time 2.0 day
# Method in brief: (§1)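 AML12HBV10 cells in 24-well plates were kept with or without tetracycline for 24 h. Tet-maintained cells served as the no-pgRNA negative control. Cells were then mock (DMSO) or compound treated for 48 h. Total viral RNA and encapsidated pgRNA were read by Northern blot with rRNA as loading control. Core protein was read by Western blot (C-terminal 14-residue antibody, β-actin control), capsids by native particle gel assay, and replication intermediates by Southern blot.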
# Hepatitis B virus [6] = test: Antiviral activity against HBV infected in AML12HBV10 cells assessed as decrease in encapsidated pgRNA at 1 to 5 uM after 2 days by Northern blot hybridization; assay type: functional, organism-based; details: dose 1-5 µM, time 2.0 day
# Method in brief: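 AML12HBV10 cells were induced by tetracycline withdrawal for 24 h, then mock (DMSO) or compound treated for 48 h, with tetracycline-maintained cells as negative control. Encapsidated pgRNA was detected by Northern blot hybridization, using ribosomal RNA as loading control.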
# Hepatitis B virus [7] = test: Antiviral activity against HBV infected in AML12HBV10 cells assessed as decrease in capsid assembly at 1 to 5 uM after 2 days by Northern blot hybridization; assay type: functional, organism-based; details: dose 1-5 µM, time 2.0 day
# Method in brief: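 AML12HBV10 cells (mouse hepatocyte line carrying tetracycline-inducible, envelope-deficient HBV genome) in 24-well plates. Tetracycline was removed for 24 h before treatment; tetracycline-maintained cells served as negative control. Cells were mock (DMSO) or compound treated for a further 48 h. Intracellular capsids and core-associated DNA were resolved by native agarose gel particle assay.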
# Hepatitis B virus [8] = test: Antiviral activity against HBV infected in AML12HBV10 cells assessed as change in core protein at 1 to 5 uM after 2 days by Northern blot hybridization; assay type: functional, organism-based; details: dose 1-5 µM, time 2.0 day; method in brief: as §1
# Hepatitis B virus [9] = test: Antiviral activity against HBV infected in AML12HBV10 cells assessed as decrease in viral DNA replication at 1 to 5 uM after 2 days by Northern blot hybridization; assay type: functional, organism-based; details: dose 1-5 µM, time 2.0 day; method in brief: as §1
Structure (SMILES),EC50 (Hepatitis B virus [3]) [µM],CC50 at 48 h [4] [µM],other results
O=C(Nc1ccc(F)c(Cl)c1)c1cccc2c1OCCO2,–,–,CC50 at 144 h [1]: > 50 µM; EC50 (Hepatitis B virus [2]): 1.02 µM
O=C(Nc1ccc(F)c(Cl)c1)N1CCc2ccccc21,0.97,> 100,–
NC1CCN(C(=O)Nc2ccc(F)c(Cl)c2)c2ccccc21 (racemic),> 10,> 100,–
O=C1CN(C(=O)Nc2ccc(F)c(Cl)c2)c2ccccc2N1,> 10,> 50,–
O=C(Nc1ccc(F)c(Cl)c1)N1CCNc2cc(F)c(F)cc21,1.78,> 100,–
O=C(Nc1ccc(F)c(Cl)c1)N1CCc2cccnc21,> 10,> 25,–
O=C(Nc1ccccc1)N1CCN(C(=O)Nc2ccc(F)c(Cl)c2)c2ccccc21,7.34,> 12.5,–
O=S(=O)(Nc1ccc(F)c(Cl)c1)N1CCNc2ccccc21,> 10,> 100,–
O=C(Nc1cccc(Cl)c1)N1CCNc2ccccc21,1.13,> 100,–
O=C(Nc1ccc(F)c(Cl)c1)N1c2ccccc2NCC1CN1CCOCC1 (stereo not drawn),7.3,> 40,–
O=C(Nc1ccc(F)c(Cl)c1)N1c2ccccc2NCC1CN1CCC(F)(F)C1 (stereo not drawn),1.7,> 100,–
O=C(Nc1ccc(F)c(Cl)c1)N1CCN(CCCCF)c2ccccc21,> 10,> 50,–
O=C(NCc1ccccc1)N1CCN(C(=O)Nc2ccc(F)c(Cl)c2)c2ccccc21,> 10,> 20,–
O=C(Nc1ccc(F)c(C(F)F)c1)N1CCNc2ccccc21,0.19,> 20,–
O=C(Nc1ccc(F)c(Cl)c1)N1CC(CN2CCC(F)(F)CC2)N(C(=O)Nc2ccc(F)c(Cl)c2)c2ccccc21 (stereo not drawn),1.61,> 100,–
O=C(Nc1ccc(F)c(Cl)c1)N1CCN(C(=O)Nc2cc(Cl)c(F)cc2F)c2ccccc21,0.39,> 20,CC50 at 144 h [1]: 16.8 µM; EC50 (Hepatitis B virus [2]): 0.95 µM
O=C(Nc1ccc(F)c(C(F)(F)F)c1)N1CCNc2ccccc21,0.32,> 20,–
O=C(Nc1ccc(F)c(C(F)(F)F)c1)N1c2ccccc2NCC1CN1CCC(F)(F)CC1 (stereo not drawn),0.34,31.4,–
Cc1cc(NC(=O)N2c3ccccc3NCC2CN2CCC(F)(F)CC2)ccc1F (stereo not drawn),0.27,> 50,–

Structure (SMILES),EC50 (Hepatitis B virus [3]) [µM],CC50 at 48 h [4] [µM],other results
O=C(Nc1ccc(F)c(Cl)c1)N1CC2(CCCC2)Nc2ccccc21,> 10,> 100,–
O=C(Nc1ccc(F)c(Cl)c1)N1CC(c2ccccc2)Nc2ccccc21 (stereo not drawn),10,> 50,–
O=C(Nc1ccc(F)c(Cl)c1)N1CCN[C@H]2CCCC[C@H]21 (relative stereo),> 10,> 100,–
[N-]=[N+]=Nc1ccc(NC(=O)N2CCNc3ccccc32)cc1Cl,1.66,> 100,–
N#Cc1cc(NC(=O)N2c3ccccc3NCC2CN2CCC(F)(F)CC2)ccc1F (stereo not drawn),0.09,> 50,CC50 at 144 h [1]: > 50 µM; EC50 (Hepatitis B virus [2]): 0.15 µM
O=C(Nc1cccnc1)N1CCN(C(=O)Nc2ccc(F)c(Cl)c2)c2ccccc21,5.76,> 100,–
O=C(Nc1cc(Cl)ccc1F)N1CCNc2ccccc21,0.77,> 100,–
O=C(Nc1ccc(F)c(Cl)c1)N1CCN(C(=O)Nc2ccc(F)c(Cl)c2)[C@H]2CCCC[C@H]21,> 10,> 100,–
O=C(Nc1ccc(C(O)(C(F)(F)F)C(F)(F)F)cc1)N1CCNc2ccccc21,> 10,> 20,–
O=C(Nc1ccc(F)c(Cl)c1)N1CC(CN2CCC(F)(F)C2)N(C(=O)Nc2ccc(F)c(Cl)c2)c2ccccc21 (stereo not drawn),1.14,> 100,–
O=C(Nc1ccc(F)c(Cl)c1)N1CCCCc2ccccc21,> 10,> 100,–
O=C(Nc1ccc(F)c(Cl)c1)N1CC(CN2CCC(F)(F)CC2)Nc2ccccc21 (stereo not drawn),4.32,> 100,–
O=C(Nc1ccc(F)c(Cl)c1)N1c2ccccc2NCC1c1ccccc1 (stereo not drawn),0.78,> 50,–
O=C(Nc1ccc(F)c(Cl)c1)N1c2ccccc2NCC1CN1CCC(F)(F)CC1 (stereo not drawn),0.28,> 50,–
O=C(Nc1ccc(F)c(Cl)c1)N1CCN(C(=O)Nc2ccc(F)c(Cl)c2)c2ccccc21,1.01,> 12.5,Activity (Hepatitis B virus [5]): inactive; Activity (Hepatitis B virus [6]): Active; Activity (Hepatitis B virus [7]): Active; Activity (Hepatitis B virus [8]): inactive; Activity (Hepatitis B virus [9]): Active
O=C(Cc1ccc(F)c(Cl)c1)N1CCNc2ccccc21,> 10,> 20,–
CC(C)C1CNc2ccccc2N1C(=O)Nc1ccc(F)c(Cl)c1 (stereo not drawn),4.5,> 100,–
O=C(Nc1ccc(F)c(Cl)c1)N1CCCc2ccccc21,1.55,> 100,–
O=C(Nc1cc(F)c(F)c(Cl)c1)N1CCNc2ccccc21,0.93,> 100,–

Structure (SMILES),EC50 (Hepatitis B virus [3]) [µM],CC50 at 48 h [4] [µM],other results
O=C(Nc1cc(F)c(F)c(F)c1)N1CCNc2ccccc21,0.63,> 100,–
O=C(Nc1ccc(F)c(F)c1)N1c2ccccc2NCC1CN1CCC(F)(F)CC1 (stereo not drawn),0.39,> 50,–
N#Cc1cc(NC(=O)N2CCNc3ccccc32)ccc1F,0.52,> 20,–
O=C(Nc1cc(F)c(F)c(F)c1)N1CCN(C(=O)Nc2ccc(F)c(Cl)c2)c2ccccc21,0.32,> 20,–
O=C(Nc1ccc(F)c(Cl)c1)C1CCNc2ccccc21 (racemic),> 10,> 100,–
O=C(Nc1cccc(Cl)c1)N1c2ccccc2NCC1CN1CCC(F)(F)CC1 (stereo not drawn),0.35,> 50,–
CC1CN(C(=O)Nc2ccc(F)c(Cl)c2)c2ccccc2N1 (stereo not drawn),> 10,> 50,–
CC1CNc2ccccc2N1C(=O)Nc1ccc(F)c(Cl)c1 (stereo not drawn),3.02,> 100,–
Cc1cc(NC(=O)N2CCNc3ccccc32)ccc1F,0.24,> 20,–
O=C(Nc1ccc(F)c(C(F)F)c1)N1c2ccccc2NCC1CN1CCC(F)(F)CC1 (stereo not drawn),0.1,> 50,CC50 at 144 h [1]: 29.3 µM; EC50 (Hepatitis B virus [2]): 0.04 µM
O=C(Nc1cccc(Cl)c1)N1CCN(C(=O)Nc2ccc(F)c(Cl)c2)c2ccccc21,0.65,> 100,–
O=C(Nc1ccc(F)c(Cl)c1)N1CC(CN2CCOCC2)N(C(=O)Nc2ccc(F)c(Cl)c2)c2ccccc21 (stereo not drawn),2.03,> 100,–
O=C(NCc1cccc(Cl)c1)N1CCNc2ccccc21,8.07,> 100,–
O=C(Nc1cc(F)c(F)c(F)c1)N1c2ccccc2NCC1CN1CCC(F)(F)CC1 (stereo not drawn),0.29,> 50,–
CC1(C)CCN(CC2CNc3ccccc3N2C(=O)Nc2ccc(F)c(Cl)c2)CC1 (stereo not drawn),> 10,> 40,–
O=C(Nc1ccc(F)c(Cl)c1)N1CC(CN2CCOCC2)Nc2ccccc21 (stereo not drawn),> 10,> 20,–
O=C(Nc1ccc(F)c(Cl)c1)N1CC(CN2CCC(F)(F)C2)Nc2ccccc21 (stereo not drawn),5.09,> 100,–
O=C(Nc1ccnc(Cl)c1)N1CCN(C(=O)Nc2ccc(F)c(Cl)c2)c2ccccc21,1.11,> 20,–
